Measured values reported in ChEMBL document CHEMBL5154742, “Thiosugar naphthalene diimide conjugates: G-quadruplex ligands with antiparasitic and anticancer activity” (Eur J Med Chem, 2022).
The source made the active and inactive calls. No cut-off for these calls is given here.

Columns and labels:
Trypanosoma brucei = assay: Antitrypanosomal activity against Trypanosoma brucei incubated for 72 hrs by alamar blue dye based fluorimetry analysis; type: functional, organism-based
Summary of the method: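 Bloodstream-form T. brucei S16 (Lister 427, MiTat 1.2), 1×10^3 per well in HMI-9 with 20% hiFBS, exposed to increasing compound concentrations for 72 h at 37 °C, 5% CO2. Resazurin then added for 4 h, cells lysed with SDS, fluorescence read at ex 550/em 590 nm. IC50 from four-parameter logistic fit; three independent runs, each in triplicate.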

Leishmania major = assay: Antileishmanial activity against Leishmania major (MHOM/IL/80/Friedlin) promastigotes assessed as reduction in parasite growth incubated for 72 hrs by MTT assay; type: functional, organism-based
Summary of the method: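 L. major Friedlin promastigotes, 1×10^6/mL in modified RPMI-1640 with 10% hiFBS, exposed to increasing compound concentrations for 72 h at 28 °C; proliferation read by MTT; IC50 from four-parameter logistic fit versus untreated controls.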

HT-29 = assay: Cytotoxicity against human HT-29 cells assessed as reduction in cell viability incubated for 48 hrs by MTT assay; type: functional, cell-based; conditions: HT-29, 48 h
Summary of the method: (§1)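 MTT assay: 5×10^3 cells per well in DMEM with 10% hiFBS (4.5 g/L glucose for HT-29, 1 g/L for MRC-5), exposed to increasing compound concentrations for 48 h at 37 °C. MTT added for 4 h, formazan dissolved in DMSO, absorbance read at 575 nm. IC50 from four-parameter logistic fit.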

[1] = Cytotoxicity against human MRC5 cells assessed as reduction in cell viability incubated for 48 hrs by MTT assay; type: toxicity, cell-based; summary of the method: as §1
[2] = Selectivity index, ratio of IC50 for human MRC5 cells to IC50 for human HT-29 cells; type: toxicity; conditions: MRC5 cells versus HT-29 cells, read-out: Selectivity Index
Summary of the method: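 Selectivity index: MRC-5 IC50 divided by HT-29 IC50.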

[3] = Selectivity index, ratio of IC50 for cytotoxicity against human MRC5 cells to IC50 for antileishmanial activity against Leishmania major (MHOM/IL/80/Friedlin) promastigotes; type: toxicity, cell-based; conditions: read-out: Selectivity Index
Summary of the method: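 Selectivity index: MRC-5 IC50 divided by L. major promastigote IC50.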

[4] = Selectivity index, ratio of IC50 for cytotoxicity against human MRC5 cells to IC50 for antitrypanosomal activity against Trypanosoma brucei; type: toxicity, cell-based; conditions: MRC5 cells versus Trypanosoma brucei, read-out: Selectivity Index
Summary of the method: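 Selectivity index: MRC-5 IC50 divided by T. brucei IC50.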

Quadruplex DNA [5] = assay: Binding affinity to human G-quadruplex telomeric DNA F21T (5'-duplex GGG TTAGGG TTAGGG TTAGGG-3') assessed as change in melting temperature at 1 uM incubated for 5 min by FRET assay; type: nucleic-acid assay
Summary of the method: (§2)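 Fluorescently labelled oligonucleotide annealed (95 °C, 5 min) in 10 mM lithium cacodylate/90 mM LiCl, pH 7.2; 0.2 μM final, with or without ligand. Held 5 min at 25 °C, then heated 0.5 °C/min to 95 °C. Tm taken at normalized signal 0.5; ΔTm = Tm with ligand minus Tm without. Tested in duplicate.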

Quadruplex DNA [6] = assay: Binding affinity to parallel G-quadruplex DNA TGGGGT TGGGGT TGGGGT TGGGGT (unknown origin) by mass spectrometric analysis; type: nucleic-acid assay
Summary of the method: (§3)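 Native ESI-FTICR MS in negative ion mode under soft conditions, in 100 mM ammonium acetate; DNA at 5 μM with ligand at 10 μM.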

Quadruplex DNA [7] = assay: Binding affinity to human G-quadruplex telomeric DNA F21T (5'-duplex GGG TTAGGG TTAGGG TTAGGG-3') by mass spectrometric analysis; type: nucleic-acid assay; summary of the method: as §3
[8] = Drug uptake in Trypanosoma brucei at 10 uM incubated for 2 hrs by fluorescence based multiplate reader method; type: ADME
[9] = Drug localization in nucleus of human HT-29 cells at 25 uM incubated for 30 to 120 mins by DAPI staining based fluorescence microscopic analysis; type: ADME, subcellular; conditions: ht-29, 25 µM, time 30-120 min
Summary of the method: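 HT-29 cells grown 24 h on coverslips in FBS-free medium, then exposed to 25 μM compound for 30 or 120 min at 37 °C. Mounted in DAPI medium and imaged by widefield fluorescence microscopy; compound emission collected at 578–610 nm, DAPI at 437–474 nm.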

[10] = Drug localization in nucleus of Trypanosoma brucei at 5 uM incubated for 30 to 120 mins by DAPI staining based fluorescence microscopic analysis; type: ADME, subcellular; conditions: time 30-120 min
Summary of the method: (§4)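 T. brucei at 1×10^7/mL exposed to 5 μM compound in FBS-free medium for 30 and 120 min at 37 °C; fixed in cold 4% paraformaldehyde, DAPI-stained and imaged by widefield microscopy. Compound excited with the 542–566 filter and emission collected at 578–610 nm.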

[11] = Drug uptake in human HT-29 cells at 10 uM incubated for 2 hrs by fluorescence based multiplate reader method; type: ADME, cell-based; conditions: ht-29, 2 h
Summary of the method: (§5)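 225,000 trypsinized cells incubated with 10 μM compound in 0.75 mL medium for 2 h at 37 °C; washed three times with PBS, lysed in 3% SDS and sonicated. NDI fluorescence read at ex 485/em 535 nm, quantified against a calibration curve in cell lysate and normalized to BCA protein. Reported as % of compound added.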

[12] = Drug uptake in human MRC5 cells at 10 uM incubated for 2 hrs by fluorescence based multiplate reader method; type: ADME, cell-based; conditions: mrc5, 2 h; summary of the method: as §5
[13] = Drug localization in cytoplasm of Trypanosoma brucei at 5 uM incubated for 30 to 120 mins by DAPI staining based fluorescence microscopic analysis; type: ADME, subcellular; conditions: time 30-120 min; summary of the method: as §4
Quadruplex DNA [14] = assay: Binding affinity to human G-quadruplex telomeric DNA F21T (5'-duplex GGG TTAGGG TTAGGG TTAGGG-3') assessed as change in melting temperature at 2 uM incubated for 5 min by FRET assay; type: nucleic-acid assay; summary of the method: as §2

Compound	IC50 (Trypanosoma brucei) [µM]	IC50 (Leishmania major) [µM]	IC50 (HT-29) [µM]	IC50 at 48 h [1] [µM]	selectivity ratio [2]	selectivity ratio [3]	selectivity ratio [4]	ΔTm (Quadruplex DNA [5]) [°C]	Activity (Quadruplex DNA [6])	Activity (Quadruplex DNA [7])	Drug uptake [8] [%]	Drug uptake [9]	Drug uptake [10]	Drug uptake [11] [%]	Drug uptake [12] [%]	Drug uptake [13]	ΔTm (Quadruplex DNA [14]) [°C]
CN(C)CCCN1C(=O)c2ccc3c4c(c(NCc5cn(CCS[C@@H]6O[C@H](CO)[C@H](O)[C@H](O)[C@H]6O)nn5)cc(c24)C1=O)C(=O)N(CCCN(C)C)C3=O	0.04	0.74	0.35	1.55	4.4	2.1	38.7	10	Active	Active							
CN(C)CCCN1C(=O)c2ccc3c4c(c(NCc5cn(CCO[C@@H]6O[C@H](CO)[C@H](O)[C@H](O)[C@H]6O)nn5)cc(c24)C1=O)C(=O)N(CCCN(C)C)C3=O	0.05	13.9	0.5	1.94	3.9	0.14	38.8	10	Active	Active							
CN(C)CCCN1C(=O)c2ccc3c4c(c(NCc5cn(CCS[C@@H]6O[C@H](CO)[C@@H](O)[C@H](O)[C@H]6O)nn5)cc(c24)C1=O)C(=O)N(CCCN(C)C)C3=O	0.05	1.38	0.75	2.75	3.7	2	55										
O=C1c2ccc3c4c(c(NCc5cn(CCS[C@H]6O[C@H](CO)[C@@H](O)[C@H](O)[C@@H]6O)nn5)cc(c24)C(=O)N1CCN1CCOCC1)C(=O)N(CCN1CCOCC1)C3=O	0.73	21.7	3.39	22.6	6.7	1.1	31				3.2						
CN(C)CCCN1C(=O)c2ccc3c4c(c(NCc5cn(CCS[C@@H]6O[C@H](CO)[C@@H](O[C@H]7O[C@H](CO)[C@@H](O)[C@H](O)[C@H]7O)[C@H](O)[C@H]6O)nn5)cc(c24)C1=O)C(=O)N(CCCN(C)C)C3=O	0.06	0.51	0.3	2.94	9.8	5.7	49	10	Active	Active	4.3	Active	Active	23.1	20.7	Active	
CN(C)CCCN1C(=O)c2ccc3c4c(c(NCc5cn(CCS[C@H]6O[C@H](CO)[C@@H](O)[C@H](O)[C@@H]6O)nn5)cc(c24)C1=O)C(=O)N(CCCN(C)C)C3=O	0.08	1.52	0.88	2.78	3.2	1.8	34.7				6.1						
O=C1c2ccc3c4c(c(NCc5cn(CCS[C@@H]6O[C@H](CO)[C@@H](O)[C@H](O)[C@H]6O)nn5)cc(c24)C(=O)N1CCN1CCOCC1)C(=O)N(CCN1CCOCC1)C3=O	1.18	30.2	28.9	35.7	1.2	1.2	30.3										
O=C1c2ccc3c4c(c(NCc5cn(CCO[C@H]6O[C@H](CO)[C@@H](O)[C@H](O)[C@@H]6O)nn5)cc(c24)C(=O)N1CCN1CCOCC1)C(=O)N(CCN1CCOCC1)C3=O	2.1	> 50	8.52	30.5	3.6		14.5				4.2						
CN(C)CCCN1C(=O)c2ccc3c4c(c(NCc5cn(CCO[C@@H]6O[C@H](CO)[C@@H](O[C@H]7O[C@H](CO)[C@@H](O)[C@H](O)[C@H]7O)[C@H](O)[C@H]6O)nn5)cc(c24)C1=O)C(=O)N(CCCN(C)C)C3=O	0.06	0.8	0.48	1.8	3.8	2.3	30	10			7	Active	Active	20.9	25.5	Active	
O=C1c2ccc3c4c(c(NCc5cn(CCS[C@@H]6O[C@H](CO)[C@@H](O[C@H]7O[C@H](CO)[C@@H](O)[C@H](O)[C@H]7O)[C@H](O)[C@H]6O)nn5)cc(c24)C(=O)N1CCN1CCOCC1)C(=O)N(CCN1CCOCC1)C3=O	3.04	> 50	13.7	> 50	> 3.6		> 16				6.7			3.5	3.3		
O=C1c2ccc3c4c(c(NCc5cn(CCO[C@@H]6O[C@H](CO)[C@@H](O)[C@H](O)[C@H]6O)nn5)cc(c24)C(=O)N1CCN1CCOCC1)C(=O)N(CCN1CCOCC1)C3=O	0.31	10.5	1.75	7.86	4.5	0.7	25.3										
O=C1c2ccc3c4c(c(NCc5cn(CCO[C@@H]6O[C@H](CO)[C@@H](O[C@H]7O[C@H](CO)[C@@H](O)[C@H](O)[C@H]7O)[C@H](O)[C@H]6O)nn5)cc(c24)C(=O)N1CCN1CCOCC1)C(=O)N(CCN1CCOCC1)C3=O	3.32	> 50	13	> 50	> 3.8		> 15				6.1			3.2	0.8		
O=C1c2ccc3c4c(c(NCc5cn(CCO[C@@H]6O[C@H](CO)[C@H](O)[C@H](O)[C@H]6O)nn5)cc(c24)C(=O)N1CCN1CCOCC1)C(=O)N(CCN1CCOCC1)C3=O	0.15	27.5	3.6	10.4	2.9	0.38	69.3	1			5.4						5
CN(C)CCCN1C(=O)c2ccc3c4c(c(NCc5cn(CCO[C@@H]6O[C@H](CO)[C@@H](O)[C@H](O)[C@H]6O)nn5)cc(c24)C1=O)C(=O)N(CCCN(C)C)C3=O	0.08	0.79	0.46	0.92	2	1.2	11.5										
CN(C)CCCN1C(=O)c2ccc3c4c(c(NCc5cn(CCO[C@H]6O[C@H](CO)[C@@H](O)[C@H](O)[C@@H]6O)nn5)cc(c24)C1=O)C(=O)N(CCCN(C)C)C3=O	0.05	0.3	0.43	0.95	2.2	3.2	19				8.1						
